In the library only some 7.1% were active in any assay of this set; here they are far more common.
HUVEC prolif 384 – inhibitors of HUVEC proliferation, primary screen, cell-based, 384-well | viability, % at 10 µM (by protocol) | hit rate 1.1% among 86,000 | CellTiter-Glo luminescence, 72 h; active compounds read low;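 active = viability at or below 30%; inactive = viability above 30%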;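 note: 100% = median luminescence of DMSO-only cell control wells on each plate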
HCT116 bCat-KO – primary screen for growth suppressors in beta-catenin knockout HCT116 cells (colon tumor, human); HCT116 beta-catenin knockout viability, CellTiter-Glo, 60 h; active compounds read low; viability, % at 10 µM; hit rate 1.5% among 140,000;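 active = viability at or under a set limit, the compound median less 4 SD, cut at about 6% in these data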;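 note: 0% = Hyamine 1622 control at 20 µM and 100% = untreated cell control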
HCT116 PTEN-null – growth suppression of PTEN-null HCT116, primary screen, cell-based, CellTiter-Glo; viability, % at 10 µM; HCT116 PTEN-null viability, 60 h; active compounds read low; hit rate 1.2% among 140,000; AID 827, 2007;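 active = viability at or below a set limit, 4 SD under the median of all tested compounds, cut at about 3.7% in these data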;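 note: PTEN knockout HCT116 line with beta catenin targeted HCT116 as companion control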
Cav3 T inh – Cav3.2 calcium influx blockers – cell-based, Fluo-4 calcium fluorescence, FDSS, MLSMR library, primary screen; AID 449739, 2010; B-score at 10 µM; Cav3.2-expressing cells; active compounds read low; hit rate 4% among 100,000; Voltage-dependent T-type calcium channel subunit alpha-1H (Homo sapiens), O95180;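 active = single-dose well whose peak fluorescence ratio is a statistical outlier from its plate by either plate-standardised score or position-corrected B-score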
H69AR inhibit – proliferation blockers of H69AR lung cancer cells, primary screen, cell-based, human, 86K library; AID 598, 2007; viability, % at 10 µM; hit rate 6% among 85,000; H69AR lung tumor viability, ATP luminescence, 72 h; active compounds read low;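 active = viability at or below 40%; inactive = viability above 40%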;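 note: multidrug resistant small cell line overexpressing MRP-1 efflux transporter; 100% = mean luminescence of untreated control wells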
Fibroblast inh – antiproliferative effect on LL 47 fibroblasts – human, LL 47 cells, CellTiter-Glo luminescence, primary screen | hit rate 1.1% among 85,000 | LL 47 human lung fibroblast viability, ATP luminescence; active compounds read low | viability, % at 10 µM;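 active = viability at or below 50% in the single dose screen; inactive = viability above 50%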;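 note: compound exposure lasted 72 h before the ATP readout; 100% = median luminescence of untreated cell-only wells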
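Material: human lung fibroblast line LL 47, low passage; Evaluation: viability percentage against median untreated-cell control; Buffer or medium: 15% FBS in IMEM; Incubation: 72 h compound exposure at 37 °C after overnight plating; Dosing: 0.1% DMSO in all compound wells; Measured by: CellTiter-Glo luminescence.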
* = called active by the depositor.

How did CCOC(=O)c1c(CN2CCN(Cc3ccccc3)CC2)n(C)c2cc(Br)c(OC)cc12 do in these assays?
HUVEC prolif 384: 75; HCT116 bCat-KO: 56; HCT116 PTEN-null: 56; Cav3 T inh: -7*; H69AR inhibit: 14*; Fibroblast inh: 101

Results for Cc1cc2ncn(C(=O)N3CCC(C)CC3)c2cc1C ?
HUVEC prolif 384: 107; HCT116 bCat-KO: 0.6*; HCT116 PTEN-null: 0.7*; Cav3 T inh: -6.5*; H69AR inhibit: 81; Fibroblast inh: 104

How did COc1ccc2c(c1)c(CC(=O)Nc1ccc(C)cc1)c(C)n2C(=O)c1ccc(Cl)cc1 do in these assays?
HCT116 bCat-KO: 63; HCT116 PTEN-null: 57; Cav3 T inh: -3.9*

How did CCCn1c(SCC(=O)Nc2ccccc2-c2ccccc2)nnc1-c1ccoc1C do in these assays?
HUVEC prolif 384: 106; HCT116 bCat-KO: 69; HCT116 PTEN-null: 68; Cav3 T inh: -5.9*; H69AR inhibit: 48; Fibroblast inh: 88

How did CCN(CC(=O)NC)S(=O)(=O)c1ccc(Br)cc1 do in these assays?
HUVEC prolif 384: 94; HCT116 bCat-KO: 107; HCT116 PTEN-null: 92; Cav3 T inh: 0.8; H69AR inhibit: 102; Fibroblast inh: 103

Results for Clc1ccc(C2=C3CCCCn4c(-c5ccccc5)c[n+](c43)C2)cc1 ?
HUVEC prolif 384: 18*; HCT116 bCat-KO: 6; HCT116 PTEN-null: 5; Cav3 T inh: -2.9; H69AR inhibit: 36*; Fibroblast inh: 42*

What do the screens show for `O=C(Nc1ccc(C(F)(F)F)cc1)c1cc(S(=O)(=O)NCC2COc3ccccc3O2)ccc1F` (stereo not drawn)?
HCT116 bCat-KO: 58; HCT116 PTEN-null: 55

Results for COc1ccc(CNc2nc3c(c(C(F)(F)F)n2)CCCCC3)cc1 ?
HUVEC prolif 384: 110; HCT116 bCat-KO: 33; HCT116 PTEN-null: 54; Cav3 T inh: -2.5; H69AR inhibit: 91; Fibroblast inh: 103

How did CC(C)N1CC=C2C(C#N)=C(N)C(C#N)(C#N)C(c3ccccc3)C2C1 (stereo not drawn) do in these assays?
HCT116 bCat-KO: 93; HCT116 PTEN-null: 91; Cav3 T inh: -2

What do the screens show for `Clc1ccc(-c2nc(NCCN3CCOCC3)c3ccccc3n2)cc1`?
HUVEC prolif 384: 9.6*; HCT116 bCat-KO: 57; HCT116 PTEN-null: 44; Cav3 T inh: 0.45; H69AR inhibit: 86; Fibroblast inh: 89

Results for CCCCn1c(N)c(C(=S)NC(=O)CC(C)(C)C)c(=O)n(C)c1=O ?
HCT116 bCat-KO: 85; HCT116 PTEN-null: 102

How did CCCCCCc1nc2ccccc2c(=O)n1NC(=O)c1c(O)c2cccc3c2n(c1=O)CCC3 do in these assays?
HUVEC prolif 384: 102; HCT116 bCat-KO: 55; HCT116 PTEN-null: 57; H69AR inhibit: 25*; Fibroblast inh: 90

Results for C/C(=N/NC(=O)c1ccco1)c1ccc(NC(=O)c2ccc(F)cc2)cc1 ?
HCT116 bCat-KO: 86; HCT116 PTEN-null: 90

How did O=C1CCCC2=C1C(c1cccs1)Nc1ccc3ncccc3c12 (stereo not drawn) do in these assays?
HCT116 bCat-KO: 65; HCT116 PTEN-null: 62; Cav3 T inh: 1.5

How did O=C(NC(CSSCC(NC(=O)c1ccccc1)C(=O)O)C(=O)O)c1ccccc1 (stereo not drawn) do in these assays?
Cav3 T inh: -0.55

How did N#C/C(=C\c1ccc([N+](=O)[O-])o1)c1nc2ccccc2[nH]1 do in these assays?
HCT116 bCat-KO: 0.7*; HCT116 PTEN-null: 0.6*

Results for O=C(COC(=O)c1cc(Cl)ccc1[N+](=O)[O-])NCc1ccc(Cl)cc1Cl ?
HCT116 bCat-KO: 99; HCT116 PTEN-null: 84

How did Cc1ccc(C(=O)Nc2nc3ccc(S(C)(=O)=O)cc3s2)s1 do in these assays?
HUVEC prolif 384: 85; HCT116 bCat-KO: 87; HCT116 PTEN-null: 85; Cav3 T inh: 0.67; H69AR inhibit: 38*; Fibroblast inh: 101

What do the screens show for `COC(=O)c1sccc1NC(=O)c1cc(-c2ccc(C)cc2)nc2ccccc12`?
HCT116 bCat-KO: 60; HCT116 PTEN-null: 69
